Test results reported in ChEMBL document CHEMBL4190289, “Antifungal and Cytotoxic β-Resorcylic Acid Lactones from a Paecilomyces Species” (J Nat Prod, 2017).
Structures can show the parent of a compound that is named as a salt.

Legend:
Fusarium verticillioides = assay: Antifungal activity against Fusarium verticillioides after 8 hrs by conidial germination assay; format: functional, organism-based
Method in brief: (§1)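 Conidia from PDA cultures (P. litchii 7-day-old, F. verticillioides 3-day-old), diluted in half-strength PDB, counted and used immediately. Samples in DMSO as 2-fold series; final 0.625 to 80 μg/mL. Incubated 8 h at 30 °C, 150 rpm. Germination scored microscopically (germ tube ≥1.5× spore diameter), >200 conidia per replicate, triplicate. Thiram positive, DMSO negative control. IC50 from logistic nonlinear regression.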

MCF7 = assay: Cytotoxicity against human MCF7 cells after 72 hrs by MTT assay; format: functional, cell-based; settings: MCF7, 72 h
Method in brief: (§2)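 MTT colorimetric readout. DMSO stocks serially diluted in culture medium to final 50, 10, 2, 0.4, 0.08 and 0.016 μM, quadruplicate wells per concentration. Adriamycin as positive control. Inhibition rate computed from treated, control and blank OD. IC50 by nonlinear regression of logistic dose–response curves. Means ± SD of three independent experiments.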

Phytophthora litchii = assay: Antifungal activity against Peronophythora litchii after 8 hrs by conidial germination assay; format: functional, organism-based; method in brief: as §1
A549 = assay: Cytotoxicity against human A549 cells after 72 hrs by MTT assay; format: functional, cell-based; settings: A549, 72 h; method in brief: as §2
HeLa = assay: Cytotoxicity against human HeLa cells after 72 hrs by MTT assay; format: functional, cell-based; method in brief: as §2

SMILES | IC50 (Fusarium verticillioides) [µM] | IC50 (MCF7) [µM] | IC50 (Phytophthora litchii) [µM] | IC50 (A549) [µM] | IC50 (HeLa) [µM]
COc1cc(O)c2c(c1)[C@H]1O[C@@H]1C[C@H](O)[C@H](O)C(=O)/C=C\C[C@H](C)OC2=O [HYPOTHEMYCIN] | 1.1 | 3.3 | 1.9 | 1 | 1
C[C@@H]1C[C@H]2O[C@@H]2/C=C\C=C\C(=O)Cc2cc(O)cc(O)c2C(=O)O1 [MONOCILLIN I] | > 100 | 8.1 | 7.9 | 2.6 | 2.7
COc1cc(O)c2c(c1)[C@H]1O[C@@H]1CC1=C(O)C(=O)C[C@@H]1C[C@H](C)OC2=O | > 100 | > 10 | > 100 | > 10 | > 10
COc1cc(O)c2c(c1)[C@H]1O[C@@H]1CC1=C(O)C(=O)C[C@H]1C[C@H](C)OC2=O | > 100 | > 10 | > 100 | > 10 | > 10
C[C@@H]1C/C=C/CC/C=C\C(=O)Cc2cc(O)cc(O)c2C(=O)O1 | > 100 | 1.7 | 9.2 | 4.1 | 3.6
C[C@@H]1C[C@H]2C=CC[C@H](CC(=O)Cc3cc(O)cc(O)c3C(=O)O1)O2 | > 100 | 4.9 | 41 | 4.1 | 3.9
C[C@@H]1Cc2ccccc2C(=O)Cc2cc(O)cc(O)c2C(=O)O1 | > 100 | > 10 | > 100 | > 10 | > 10
CN(C)C(=S)SSC(=S)N(C)C [THIRAM] | 1.7 | – | 4.6 | – | –
C[C@@H]1C/C=C/CC[C@@H](O)CC(=O)Cc2cc(O)cc(O)c2C(=O)O1 | > 100 | > 10 | > 100 | > 10 | > 10
C[C@@H]1C[C@H]2O[C@@H]2CC/C=C/C(=O)Cc2cc(O)cc(O)c2C(=O)O1 [MONOCILLIN III] | > 100 | > 10 | 12 | 2.1 | 3.4
COc1cccc2c1C(=O)c1c(O)c3c(c(O)c1C2=O)C[C@@](O)(C(=O)CO)C[C@@H]3O[C@H]1C[C@H](N)[C@H](O)[C@H](C)O1 [DOXORUBICIN HYDROCHLORIDE] | – | – | – | 0.1 | 0.3
C[C@@H]1C/C=C/CC/C=C/C(=O)Cc2cc(O)cc(O)c2C(=O)O1 | > 100 | 4.1 | 9.8 | 1.7 | 2.7
CO[C@@H]1CC/C=C/C[C@@H](C)OC(=O)c2c(O)cc(O)cc2CC(=O)C1 | > 100 | > 10 | 19.3 | > 10 | > 10
C[C@@H]1C[C@H]2O[C@@H]2/C=C\C=C\C(=O)Cc2c(Cl)c(O)cc(O)c2C(=O)O1 [RADICICOL] | 8 | 0.4 | 1.4 | 0.1 | 0.1
C[C@@H]1C/C=C/CCCCC(=O)Cc2cc(O)cc(O)c2C(=O)O1 [MONOCILLIN IV] | > 100 | 3.6 | 33.6 | > 10 | > 10
C[C@H]1C/C=C/CC(=O)CC/C=C/c2cc(O)cc(O)c2C(=O)O1 | > 100 | 6.9 | > 100 | 3.9 | 3.6
